Assay results from different studies.
Compare with care: the assays were run in different laboratories.
Target: Serine/threonine-protein kinase PLK3 (PLK3, Homo sapiens, UniProt Q9H4B4)

Compound | effect on | action | method | concentration | quantity | result
C1=C/COCc2cc(ccc2OCCN2CCCC2)Nc2nccc(n2)-c2cccc(c2)COC/1 | binding |  |  | 0.1 µM | remaining binding | 99%
C[C@H]1CC[C@H](n2c3cnccc3c3cnc(Nc4ccc5c(n4)CCN(C(=O)CO)C5)nc32)CC1 | cell-free assay |  |  | 1 µM | remaining signal | 100%
CCCCC(=O)Nc1ccc(-c2ccc3ncn(CCC)c(=O)c3c2)cn1 | binding |  | competition with immobilised ligand | 0.5 µM | remaining binding | 98%
COc1ccc2oc(-c3ccc4nc(N)oc4c3)c/c(=N\c3ccccc3NC(=O)CCN)c2c1 | binding |  |  | 1 µM | remaining binding | 101%
COc1ccc2[nH]c3c4[nH]c5ccc(OC)cc5c4c4c(c3c2c1)C(=O)NC4=O | binding |  |  | 1 µM | remaining binding | 88%
C#Cc1cc(-c2cc(Nc3nc(N[C@@H](C)c4ccc(F)cn4)ncc3Cl)n[nH]2)ccc1C=O | enzyme activity | inhibitor |  | 0.2 µM | inhibition | 12.9%
CC#CC(=O)N1CCC[C@H]1c1nc(-c2ccc(C(=O)Nc3ccccn3)cc2)c2c(N)nccn12 | enzyme activity | inhibitor |  | 1 µM | inhibition | 0%
C#Cc1cnc(Nc2ccnc(CO)c2)nc1Nc1ccccc1S(C)(=O)=NC#N (stereo not shown) | cell-free assay |  |  | 1 µM | remaining signal | 34%
N#Cc1ccc(NC(=O)Nc2ccccc2)cc1 | cell-free assay |  | competition with immobilised ligand | 25 µM | remaining binding | 88%
C=CC(=O)N1CCC([C@@H]2CCNc3c(C(N)=O)c(-c4ccc(Oc5ccccc5)cc4)nn32)CC1 | enzyme activity | inhibitor |  | 1 µM | inhibition | 2%
